Measured values as given in ChEMBL document CHEMBL4229344 (Eur J Med Chem, 2018).
Active and inactive are the calls of the source. The calls are words filed in the database; no cut-off is given here.

Tests used:
[1] = test system: Tyrosine-protein kinase ABL1 (Homo sapiens), P00519 [T315I]; assay: Binding affinity to human non-phosphorylated ABL1 T315I mutant (S229 to K512 residues) expressed in mammalian expression system assessed as residual binding level at 1 uM by Kinomescan method relative to control
Method in brief: (§1)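 Kinome-wide single-concentration binding screen (KINOMEscan) at 1 μM against a panel of 468 purified kinases and mutants. Read-out is relative binding of each kinase compared with control. Selectivity across the panel was summarised as an S(10) score.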

[2] = target: 5'-AMP-activated protein kinase catalytic subunit alpha-1 (Homo sapiens) (UniProt Q13131); assay: Binding affinity to wild-type human partial length AMPK alpha1 (M1 to E306 residues) expressed in bacterial expression system assessed as residual binding level at 1 uM by Kinomescan method relative to control
Method in brief: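 Kinome-wide competition binding screen against a panel of 468 purified kinases/mutants, with the test compound at a single concentration of 1 μM. Read-out is the relative binding activity of each kinase in the presence of compound.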

[3] = target: Bone morphogenetic protein receptor type-2 (Homo sapiens) (UniProt Q13873); assay: Binding affinity to wild-type human partial length BMPR2 (R179 to Q526 residues) expressed in mammalian expression system assessed as residual binding level at 1 uM by Kinomescan method relative to control
Method in brief: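 Single-concentration KINOMEscan (DiscoverX) binding screen at 1 μM against a panel of 468 purified kinases and mutants. The read-out is binding relative to control.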

[4] = target: Serine/threonine-protein kinase BRSK1 (Homo sapiens) (UniProt Q8TDC3); assay: Binding affinity to wild-type human partial length BRSK1 (M1 to E754 residues) expressed in bacterial expression system assessed as residual binding level at 1 uM by Kinomescan method relative to control
[5] = target: Casein kinase I isoform alpha-like (Homo sapiens) (UniProt Q8N752); assay: Binding affinity to wild-type human full length CSNK1A1L (M1 to N337 residues) expressed in bacterial expression system assessed as residual binding level at 1 uM by Kinomescan method relative to control
Method in brief: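 Single-concentration (1 μM) competition-binding screen run by KINOMEscan against a panel of 468 purified kinases and mutants. The read-out is the relative binding activity of the test compound to each kinase.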

[6] = target: Casein kinase I isoform gamma-3 (Homo sapiens) (UniProt Q9Y6M4); assay: Binding affinity to wild-type human full length CSNK1G3 (M1 to K447 residues) expressed in bacterial expression system assessed as residual binding level at 1 uM by Kinomescan method relative to control
Method in brief: (§2)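 KINOMEscan competition binding against 468 purified kinases/mutants, test compound at 1 µM; residual binding relative to control.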

[7] = target: Death-associated protein kinase 3 (Homo sapiens) (UniProt O43293); assay: Binding affinity to wild-type human partial length DAPK3 (M1 to A277 residues) expressed in bacterial expression system assessed as residual binding level at 1 uM by Kinomescan method relative to control
[8] = test system: Epidermal growth factor receptor (Homo sapiens), P00533 [G719S]; assay: Binding affinity to human partial length EGFR G719S mutant (R669 to V1011 residues) expressed in bacterial expression system assessed as residual binding level at 1 uM by Kinomescan method relative to control; method in brief: as §1
[9] = target: Epidermal growth factor receptor (Homo sapiens) (UniProt P00533); assay: Binding affinity to human partial length EGFR S752-I759del mutant expressed in bacterial expression system assessed as residual binding level at 1 uM by Kinomescan method relative to control; method in brief: as §1
[10] = target: Interleukin-1 receptor-associated kinase 3 (Homo sapiens) (UniProt Q9Y616); assay: Binding affinity to wild-type human partial length IRAK3 (V147 to E596 residues) expressed in bacterial expression system assessed as residual binding level at 1 uM by Kinomescan method relative to control
[11] = target: MAP/microtubule affinity-regulating kinase 3 (Homo sapiens) (UniProt P27448); assay: Binding affinity to wild-type human full length MARK3 (M1 to L729 residues) expressed in bacterial expression system assessed as residual binding level at 1 uM by Kinomescan method relative to control; method in brief: as §2
[12] = target: Mitogen-activated protein kinase kinase kinase 11 (Homo sapiens) (UniProt Q16584); assay: Binding affinity to wild-type human partial length MLK3 (I77 to W399 residues) expressed in bacterial expression system assessed as residual binding level at 1 uM by Kinomescan method relative to control
[13] = target: Macrophage-stimulating protein receptor (Homo sapiens) (UniProt Q04912); assay: Binding affinity to wild-type human partial length MST1R (I1057 to L1363 residues) expressed in bacterial expression system assessed as residual binding level at 1 uM by Kinomescan method relative to control
[14] = target: Serine/threonine-protein kinase mTOR (Homo sapiens) (UniProt P42345); assay: Binding affinity to wild-type human partial length MTOR (L1382 to W2549 residues) expressed in mammalian expression system assessed as residual binding level at 1 uM by Kinomescan method relative to control
[15] = target: Serine/threonine-protein kinase 38 (Homo sapiens) (UniProt Q15208); assay: Binding affinity to wild-type human partial length NDR1 (N33 to E449 residues) expressed in mammalian expression system assessed as residual binding level at 1 uM by Kinomescan method relative to control
[16] = target: Serine/threonine-protein kinase D1 (Homo sapiens) (UniProt Q15139); assay: Binding affinity to wild-type human partial length PRKD1 (G551 to E870 residues) expressed in bacterial expression system assessed as residual binding level at 1 uM by Kinomescan method relative to control
Method in brief: (§3)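 KINOMEscan competition binding against a panel of 468 purified kinases/mutants, compound tested at 1 μM; readout is relative binding activity versus control.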

[17] = target: cGMP-dependent protein kinase 2 (Homo sapiens) (UniProt Q13237); assay: Binding affinity to wild-type human partial length PRKG2 (S422 to F762 residues) expressed in mammalian expression system assessed as residual binding level at 1 uM by Kinomescan method relative to control
[18] = target: TRAF2 and NCK-interacting protein kinase (Homo sapiens) (UniProt Q9UKE5); assay: Binding affinity to wild-type human partial length TNIK (D4 to K311 residues) expressed in bacterial expression system assessed as residual binding level at 1 uM by Kinomescan method relative to control; method in brief: as §3
[19] = target: Tyrosine-protein kinase receptor TYRO3 (Homo sapiens) (UniProt Q06418); assay: Binding affinity to wild-type human partial length TYRO3 (S497 to T814 residues) expressed in bacterial expression system assessed as residual binding level at 1 uM by Kinomescan method relative to control
[20] = test system: EOL1; assay: Antitumor activity against human EOL-1 cells xenografted in nu/nu mouse assessed as reduction in tumor cell proliferation at 25 to 100 mg/kg/day, ip by KI-67-staining based microscopic analysis; format: functional, organism-based
Method in brief: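 Female nu/nu mice (6 weeks) given subcutaneous right-flank injection of 5 million EOL-1 cells in PBS/Matrigel 1:1. At 200–400 mm3 tumors, randomized to groups of 6 and dosed daily i.p. for 14 days at 25, 50 or 100 mg/kg/d in 0.5% methylcellulose/0.4% Tween80. Tumor volume = W²×L/2, measured daily.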

Sequence of Serine/threonine-protein kinase 38 (Homo sapiens) (Q15208 2-465 limits assumed): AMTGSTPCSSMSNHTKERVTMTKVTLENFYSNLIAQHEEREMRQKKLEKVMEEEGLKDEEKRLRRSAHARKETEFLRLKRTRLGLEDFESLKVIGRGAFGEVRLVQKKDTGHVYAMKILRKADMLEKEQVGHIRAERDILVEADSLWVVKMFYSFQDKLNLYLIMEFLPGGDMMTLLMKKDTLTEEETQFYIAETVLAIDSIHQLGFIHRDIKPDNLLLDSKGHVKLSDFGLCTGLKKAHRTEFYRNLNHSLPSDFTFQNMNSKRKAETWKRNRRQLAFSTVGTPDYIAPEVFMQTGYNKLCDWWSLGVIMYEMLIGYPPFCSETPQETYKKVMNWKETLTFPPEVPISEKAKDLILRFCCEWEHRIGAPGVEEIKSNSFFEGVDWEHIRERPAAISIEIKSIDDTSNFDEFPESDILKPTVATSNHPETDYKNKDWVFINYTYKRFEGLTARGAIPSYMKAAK
Sequence of 5'-AMP-activated protein kinase catalytic subunit alpha-1 (Homo sapiens) (Q13131 whole entry, looked up, the tested form may be a part): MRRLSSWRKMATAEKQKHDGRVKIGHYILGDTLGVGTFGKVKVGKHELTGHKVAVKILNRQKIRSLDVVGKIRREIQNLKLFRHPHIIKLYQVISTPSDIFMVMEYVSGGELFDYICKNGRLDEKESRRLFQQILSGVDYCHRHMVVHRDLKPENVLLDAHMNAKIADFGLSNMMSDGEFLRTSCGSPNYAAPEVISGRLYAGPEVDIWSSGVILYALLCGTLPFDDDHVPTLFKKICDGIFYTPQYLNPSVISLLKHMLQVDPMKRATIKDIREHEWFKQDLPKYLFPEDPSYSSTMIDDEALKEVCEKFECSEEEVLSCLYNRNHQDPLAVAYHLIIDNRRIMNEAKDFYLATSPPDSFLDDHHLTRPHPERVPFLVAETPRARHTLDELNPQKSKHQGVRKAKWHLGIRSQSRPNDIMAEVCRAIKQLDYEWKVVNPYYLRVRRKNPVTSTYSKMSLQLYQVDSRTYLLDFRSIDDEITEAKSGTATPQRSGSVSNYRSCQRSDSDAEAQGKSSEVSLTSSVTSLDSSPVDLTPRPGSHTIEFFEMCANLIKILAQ
Sequence of Interleukin-1 receptor-associated kinase 3 (Homo sapiens) (Q9Y616 whole entry, the tested form may be a part): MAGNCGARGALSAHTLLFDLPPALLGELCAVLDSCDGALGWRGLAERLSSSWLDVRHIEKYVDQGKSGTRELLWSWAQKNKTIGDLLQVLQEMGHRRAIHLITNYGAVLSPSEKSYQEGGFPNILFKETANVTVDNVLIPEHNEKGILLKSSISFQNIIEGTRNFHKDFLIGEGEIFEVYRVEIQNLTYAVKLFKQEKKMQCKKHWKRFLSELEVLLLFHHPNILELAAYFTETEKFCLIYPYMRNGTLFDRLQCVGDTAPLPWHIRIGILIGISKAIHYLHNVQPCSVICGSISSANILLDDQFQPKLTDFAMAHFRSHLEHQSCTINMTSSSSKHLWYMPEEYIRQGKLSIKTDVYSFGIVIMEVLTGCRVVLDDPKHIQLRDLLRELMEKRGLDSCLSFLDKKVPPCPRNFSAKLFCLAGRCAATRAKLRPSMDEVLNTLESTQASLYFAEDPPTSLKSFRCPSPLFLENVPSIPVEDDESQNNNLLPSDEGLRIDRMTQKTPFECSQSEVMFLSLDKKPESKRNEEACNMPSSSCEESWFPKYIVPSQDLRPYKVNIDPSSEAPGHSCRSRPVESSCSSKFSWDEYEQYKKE
Sequence of MAP/microtubule affinity-regulating kinase 3 (Homo sapiens) (P27448 whole entry, looked up, the tested form may be a part): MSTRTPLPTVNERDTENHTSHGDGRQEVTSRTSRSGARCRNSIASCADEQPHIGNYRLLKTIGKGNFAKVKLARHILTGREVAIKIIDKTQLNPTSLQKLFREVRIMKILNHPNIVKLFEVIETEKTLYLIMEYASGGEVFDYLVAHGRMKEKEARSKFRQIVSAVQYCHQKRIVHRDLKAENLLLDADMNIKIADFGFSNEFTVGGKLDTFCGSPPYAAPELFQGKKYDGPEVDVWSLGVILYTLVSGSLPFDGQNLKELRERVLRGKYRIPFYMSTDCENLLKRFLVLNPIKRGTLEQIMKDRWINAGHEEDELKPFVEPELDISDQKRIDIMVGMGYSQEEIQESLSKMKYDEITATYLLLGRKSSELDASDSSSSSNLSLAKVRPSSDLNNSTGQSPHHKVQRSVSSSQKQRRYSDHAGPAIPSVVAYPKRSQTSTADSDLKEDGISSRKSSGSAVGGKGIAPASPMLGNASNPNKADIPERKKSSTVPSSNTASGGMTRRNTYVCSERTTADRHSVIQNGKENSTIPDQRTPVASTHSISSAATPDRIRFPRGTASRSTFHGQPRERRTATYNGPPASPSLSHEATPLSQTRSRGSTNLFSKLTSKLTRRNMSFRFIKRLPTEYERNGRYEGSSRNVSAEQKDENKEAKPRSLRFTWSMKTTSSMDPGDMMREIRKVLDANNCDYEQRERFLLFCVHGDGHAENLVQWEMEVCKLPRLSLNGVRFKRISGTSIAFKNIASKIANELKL
Sequence of Casein kinase I isoform alpha-like (Homo sapiens) (Q8N752 whole entry, the tested form may be a part, canonical isoform): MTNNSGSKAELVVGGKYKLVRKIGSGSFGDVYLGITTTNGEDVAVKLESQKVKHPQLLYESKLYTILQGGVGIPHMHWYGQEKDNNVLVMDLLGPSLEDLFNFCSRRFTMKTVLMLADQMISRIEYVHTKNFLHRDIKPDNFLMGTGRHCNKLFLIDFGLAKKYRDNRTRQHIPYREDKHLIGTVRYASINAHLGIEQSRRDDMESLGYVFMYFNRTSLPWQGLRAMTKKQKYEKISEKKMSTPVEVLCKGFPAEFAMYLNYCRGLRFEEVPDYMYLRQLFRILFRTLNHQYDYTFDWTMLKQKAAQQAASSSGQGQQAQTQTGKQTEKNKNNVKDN
Sequence of Mitogen-activated protein kinase kinase kinase 11 (Homo sapiens) (Q16584 whole entry, looked up, the tested form may be a part): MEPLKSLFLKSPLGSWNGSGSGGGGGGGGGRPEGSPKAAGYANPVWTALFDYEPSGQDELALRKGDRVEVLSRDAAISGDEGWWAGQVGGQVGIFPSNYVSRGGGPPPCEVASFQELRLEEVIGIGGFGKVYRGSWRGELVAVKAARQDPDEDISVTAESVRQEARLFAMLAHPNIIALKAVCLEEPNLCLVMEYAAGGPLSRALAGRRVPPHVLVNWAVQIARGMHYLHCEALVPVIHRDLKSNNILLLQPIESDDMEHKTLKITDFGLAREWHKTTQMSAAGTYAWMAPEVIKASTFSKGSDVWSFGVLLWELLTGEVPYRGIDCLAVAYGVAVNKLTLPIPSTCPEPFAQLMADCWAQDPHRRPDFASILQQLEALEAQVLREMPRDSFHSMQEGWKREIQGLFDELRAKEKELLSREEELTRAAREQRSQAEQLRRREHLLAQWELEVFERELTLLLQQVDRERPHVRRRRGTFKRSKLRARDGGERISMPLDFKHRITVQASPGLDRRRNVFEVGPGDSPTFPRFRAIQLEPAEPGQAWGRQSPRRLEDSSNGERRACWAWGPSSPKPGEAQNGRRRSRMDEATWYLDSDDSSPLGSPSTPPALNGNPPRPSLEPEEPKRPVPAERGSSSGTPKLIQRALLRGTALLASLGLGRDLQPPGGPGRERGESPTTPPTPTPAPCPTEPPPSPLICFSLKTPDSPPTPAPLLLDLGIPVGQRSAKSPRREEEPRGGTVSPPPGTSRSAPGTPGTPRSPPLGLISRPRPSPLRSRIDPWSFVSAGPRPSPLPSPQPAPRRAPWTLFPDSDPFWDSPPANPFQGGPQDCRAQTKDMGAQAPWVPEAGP
Sequence of Serine/threonine-protein kinase BRSK1 (Homo sapiens) (Q8TDC3 whole entry, the tested form may be a part, canonical isoform): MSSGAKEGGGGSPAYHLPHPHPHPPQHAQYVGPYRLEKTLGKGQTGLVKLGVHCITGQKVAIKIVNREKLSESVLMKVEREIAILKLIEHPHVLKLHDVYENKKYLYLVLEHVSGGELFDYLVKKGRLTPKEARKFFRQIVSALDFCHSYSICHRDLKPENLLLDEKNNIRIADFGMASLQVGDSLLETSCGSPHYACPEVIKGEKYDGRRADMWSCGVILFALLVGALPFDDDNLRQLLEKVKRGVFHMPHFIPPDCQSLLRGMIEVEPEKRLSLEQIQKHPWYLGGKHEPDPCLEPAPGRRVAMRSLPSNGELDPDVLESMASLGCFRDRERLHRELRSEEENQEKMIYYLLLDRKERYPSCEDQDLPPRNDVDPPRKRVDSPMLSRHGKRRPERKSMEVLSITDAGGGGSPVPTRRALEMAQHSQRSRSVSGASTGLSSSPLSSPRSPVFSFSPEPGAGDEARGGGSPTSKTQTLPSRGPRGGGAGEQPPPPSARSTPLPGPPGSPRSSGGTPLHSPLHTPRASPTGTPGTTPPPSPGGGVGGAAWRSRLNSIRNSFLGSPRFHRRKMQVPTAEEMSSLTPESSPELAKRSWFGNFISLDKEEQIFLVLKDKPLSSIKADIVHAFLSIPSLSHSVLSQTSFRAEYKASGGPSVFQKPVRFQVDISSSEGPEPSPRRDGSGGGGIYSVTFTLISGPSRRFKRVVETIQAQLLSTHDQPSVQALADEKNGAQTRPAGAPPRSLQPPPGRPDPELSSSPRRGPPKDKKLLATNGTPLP
Sequence of Casein kinase I isoform gamma-3 (Homo sapiens) (Q9Y6M4 whole entry, looked up, the tested form may be a part, canonical isoform): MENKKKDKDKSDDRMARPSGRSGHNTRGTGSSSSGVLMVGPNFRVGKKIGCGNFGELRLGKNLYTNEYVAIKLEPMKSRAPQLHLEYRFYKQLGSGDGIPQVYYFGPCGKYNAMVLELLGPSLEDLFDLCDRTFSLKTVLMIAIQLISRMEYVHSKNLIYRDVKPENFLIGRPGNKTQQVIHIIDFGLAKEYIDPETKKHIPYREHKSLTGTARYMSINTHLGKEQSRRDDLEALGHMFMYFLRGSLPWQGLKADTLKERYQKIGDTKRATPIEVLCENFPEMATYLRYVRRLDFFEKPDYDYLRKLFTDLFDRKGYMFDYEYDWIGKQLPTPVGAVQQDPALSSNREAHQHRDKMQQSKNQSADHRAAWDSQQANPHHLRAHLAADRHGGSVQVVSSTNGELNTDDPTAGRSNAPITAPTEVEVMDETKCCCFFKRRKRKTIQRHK

Cc1ccc(NC(=O)c2ccc(CN(CCN(C)C)C(=O)c3cccnc3)cc2)cc1Nc1nccc(-c2cccnc2)n1
Activity [1]: 100% | Activity [2]: 92% | Activity [3]: 100% | Activity [4]: 93% | Activity [5]: 93% | Activity [6]: 92% | Activity [7]: 93% | Activity [8]: 85% | Activity [9]: 90% | Activity [10]: 100% | Activity [11]: 80% | Activity [12]: 100% | Activity [13]: 100% | Activity [14]: 100% | Activity [15]: 71% | Activity [16]: 75% | Activity [17]: 100% | Activity [18]: 83% | Activity [19]: 85% | Activity [20]: Active
